Test results reported in ChEMBL document CHEMBL3822356, “Urotensin II((4-11)) Azasulfuryl Peptides: Synthesis and Biological Activity” (J Med Chem, 2016).
Activity calls are given as the source filed them. The calls are words filed in the database; no cut-off is given here. Where a SMILES comes first, the peptide text is derived from it.

Tests used:
[1] = biological target: T1, Urotensin-2 receptor (Homo sapiens) (UniProt Q9UKP6); experiment: Displacement of [125I]-hU2 from human UT2 receptor expressed in CHO cells at 10^-5 M after 90 mins by gamma counter assay; assay type: cell-based
T1 sequence (whole entry): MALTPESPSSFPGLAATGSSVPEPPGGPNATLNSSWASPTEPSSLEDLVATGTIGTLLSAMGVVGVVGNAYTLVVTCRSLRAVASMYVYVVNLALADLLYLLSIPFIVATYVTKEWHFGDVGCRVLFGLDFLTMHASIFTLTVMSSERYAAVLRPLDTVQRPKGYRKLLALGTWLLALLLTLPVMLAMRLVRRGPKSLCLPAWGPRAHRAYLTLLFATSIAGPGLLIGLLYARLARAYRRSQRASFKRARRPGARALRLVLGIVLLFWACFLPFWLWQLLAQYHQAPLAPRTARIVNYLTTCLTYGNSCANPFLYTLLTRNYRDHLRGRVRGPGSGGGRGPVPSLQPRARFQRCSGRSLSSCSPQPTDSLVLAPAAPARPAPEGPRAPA

Urotensin-2 receptor = biological target: T2, Urotensin-2 receptor (Homo sapiens, UniProt Q9UKP6); experiment: Displacement of [125I]-hU2 from human UT2 receptor expressed in CHO cells after 90 mins by gamma counter assay; assay type: cell-based
T2 sequence (Q9UKP6 whole entry): T1 sequence (whole entry)
In short: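 CHO cells overexpressing human UT receptor incubated with test peptide. Displacement of 125I-hUII from UT measured. At least three independent experiments, each determination in triplicate; mean ± S.E.M.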

[2] = biological target: T3, Urotensin-2 receptor (Rattus norvegicus) (UniProt P49684); experiment: Antagonist activity at UT2 receptor in Sprague-Dawley rat thoracic aorta ring assessed as Emax for hU2-induced aortic contractions at 10^-5M relative to KCl; assay type: tissue-based
T3 sequence (whole entry): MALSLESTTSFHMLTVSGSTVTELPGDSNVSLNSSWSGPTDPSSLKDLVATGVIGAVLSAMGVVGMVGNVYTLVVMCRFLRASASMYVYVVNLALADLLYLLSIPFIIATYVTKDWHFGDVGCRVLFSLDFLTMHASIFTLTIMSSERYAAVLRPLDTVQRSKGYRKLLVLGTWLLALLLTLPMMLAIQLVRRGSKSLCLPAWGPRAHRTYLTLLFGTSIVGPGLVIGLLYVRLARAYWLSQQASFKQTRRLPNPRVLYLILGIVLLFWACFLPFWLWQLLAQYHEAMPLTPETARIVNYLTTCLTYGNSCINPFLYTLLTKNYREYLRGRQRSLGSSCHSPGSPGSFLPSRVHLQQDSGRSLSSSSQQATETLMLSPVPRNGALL
In short: (§1)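 Rat aortic rings pre-exposed to test peptide at 10^-5 M, then given cumulative increasing concentrations (10^-11 to 10^-6 M) of hUII or URP. Contraction measured to give pEC50 and Emax, expressed relative to KCl-induced contraction. Mean ± SEM; unpaired Student's t test against hUII or URP alone.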

[3] = biological target: T3, Urotensin-2 receptor (Rattus norvegicus); experiment: Antagonist activity at UT2 receptor in Sprague-Dawley rat thoracic aorta ring assessed as Emax for URP-induced aortic contractions at 10^-5M relative to KCl; assay type: tissue-based; in short: as §1
[4] = biological target: T3, Urotensin-2 receptor (Rattus norvegicus); experiment: Partial agonist activity at UT2 receptor in Sprague-Dawley rat thoracic aorta ring assessed as induction of aortic contractions at 10 to 100 uM relative to KCl; assay type: tissue-based
In short: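 Peptides applied alone to rat aortic rings to test for induced contraction. Response expressed as percent of KCl-induced contraction.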

| SMILES | inhibition [1] [%] | IC50 (Urotensin-2 receptor) [nM] | Emax [2] [%] | Emax [3] [%] | Efficacy [4] [%] | Activity [4] |
| --- | --- | --- | --- | --- | --- | --- |
| CC(C)[C@H](NC(=O)[C@@H]1CSSC[C@H](NC(=O)[C@@H](N)CC(=O)O)C(=O)N[C@@H](Cc2ccccc2)C(=O)NN(Cc2ccccc2)S(=O)(=O)N[C@@H](CCCCN)C(=O)N[C@@H](Cc2ccc(O)cc2)C(=O)N1)C(=O)O (HELM PEPTIDE1{D.C.F.[NCCCC[C@H](NS(=O)(=O)N(Cc1ccccc1)N[*:1])C(=O)[*:2]].Y.C.V}$PEPTIDE1,PEPTIDE1,2:R3-6:R3$$$V2.0) | 40 | > 1000 | 87 | 101 | 3 | – |
| CC(C)[C@H](NC(=O)[C@@H]1CSSC[C@H](NC(=O)[C@H](CC(=O)O)NC(=O)[C@@H]2CCCN2C(=O)[C@@H](NC(=O)[C@@H](N)CCC(=O)O)[C@@H](C)O)C(=O)N[C@@H](Cc2ccccc2)C(=O)N[C@@H](Cc2c[nH]c3ccccc23)C(=O)N[C@@H](CCCCN)C(=O)N[C@@H](Cc2ccc(O)cc2)C(=O)N1)C(=O)O | – | – | – | – | – | Active |
| CC(C)[C@H](NC(=O)[C@@H]1CSSC[C@H](NC(=O)[C@@H](N)CC(=O)O)C(=O)N[C@@H](Cc2ccccc2)C(=O)NN(Cc2ccc(-c3ccccc3)cc2)S(=O)(=O)N[C@@H](CCCCN)C(=O)N[C@@H](Cc2ccc(O)cc2)C(=O)N1)C(=O)O | 40 | > 1000 | 51 | 69 | 3 | – |
| CC(C)[C@H](NC(=O)[C@@H]1CSSC[C@H](NC(=O)[C@@H](N)CC(=O)O)C(=O)N[C@@H](Cc2ccccc2)C(=O)NN(Cc2ccc3ccccc3c2)S(=O)(=O)N[C@@H](CCCCN)C(=O)N[C@@H](Cc2ccc(O)cc2)C(=O)N1)C(=O)O | 40 | > 1000 | 65 | 105 | 3 | – |
| CC(C)[C@H](NC(=O)[C@@H]1CSSC[C@H](NC(=O)[C@@H](N)CC(=O)O)C(=O)N[C@@H](Cc2ccccc2)C(=O)NN(Cc2cccc3ccccc23)S(=O)(=O)N[C@@H](CCCCN)C(=O)N[C@@H](Cc2ccc(O)cc2)C(=O)N1)C(=O)O | 40 | > 1000 | 29 | 38 | 3 | – |
| CC(C)[C@H](NC(=O)[C@@H]1CSSC[C@H](NC(=O)[C@H](C)N)C(=O)N[C@@H](Cc2ccccc2)C(=O)N[C@@H](Cc2c[nH]c3ccccc23)C(=O)N[C@@H](CCCCN)C(=O)N[C@@H](Cc2ccc(O)cc2)C(=O)N1)C(=O)O | – | – | – | – | – | Active |
| CC(C)[C@H](NC(=O)[C@@H]1CSSC[C@H](NC(=O)[C@@H](N)CC(=O)O)C(=O)N[C@@H](Cc2ccccc2)C(=O)N[C@@H](Cc2c[nH]c3ccccc23)C(=O)NN(CCCCN(C)C)S(=O)(=O)N[C@@H](Cc2ccc(O)cc2)C(=O)N1)C(=O)O (HELM PEPTIDE1{D.C.F.W.[CN(C)CCCCN(N[*:1])S(=O)(=O)N[C@@H](Cc1ccc(O)cc1)C(=O)[*:2]].C.V}$PEPTIDE1,PEPTIDE1,2:R3-6:R3$$$V2.0) | 40 | > 1000 | 83 | 110 | – | inactive |
| CC(C)[C@H](NC(=O)[C@@H]1CSSC[C@H](NC(=O)[C@@H](N)CC(=O)O)C(=O)N[C@@H](Cc2ccccc2)C(=O)N[C@@H](Cc2c[nH]c3ccccc23)C(=O)NN(CCCCN)S(=O)(=O)N[C@@H](Cc2ccc(O)cc2)C(=O)N1)C(=O)O (HELM PEPTIDE1{D.C.F.W.[NCCCCN(N[*:1])S(=O)(=O)N[C@@H](Cc1ccc(O)cc1)C(=O)[*:2]].C.V}$PEPTIDE1,PEPTIDE1,2:R3-6:R3$$$V2.0) | 40 | > 1000 | 83 | 110 | – | inactive |
